Our source for the IC50 values is ChEMBL document CHEMBL2434874, “Synthesis and antiproliferative activity of benzofuran-based analogs of cercosporamide against non-small cell lung cancer cell lines” (Eur J Med Chem, 2013).

The subject of one test is A549. Put plainly: Cytotoxicity against human A549 cells expressing wild type p53 by MTT assay. It counts as functional, cell-based.
Test [1] can be described thus: Cytotoxicity against human NSCLC-N6 cells expressing mutant p53 by MTT assay. It counts as functional, cell-based. Put shortly:
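Cells grown in RPMI 1640 and seeded in 96-well plates (NSCLC-N6 at 10⁵ cells/mL). Cells exposed to drug continuously. Growth measured colorimetrically by mitochondrial reduction of MTT to formazan, with solubilized formazan read at 570 nm. Eight replicates per concentration; control growth from 8 determinations.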

The mark [2] stands for this setting: Homo sapiens, A549, read-out: IC50.
[3] abbreviates: Homo sapiens, NSCLC-N6, read-out: IC50.

Structures are written as SMILES.

With `COc1cc(OC)c2c(C)c(C(N)=O)oc2c1C(N)=O`, the results for the IC50 (in the test on A549 (setting [2]); in test [1] (setting [3])) were 39.4 µM and 22.6 µM, respectively.
With `COc1cc(OC)c2c(C)c(C=O)oc2c1`, the 50% inhibitory concentration (IC50) entry (with A549 (a549); in test [1] (nsclc-n6)) was “Not Active” each time.
In the case of `COc1cc(OC)c2c(C)c(C=O)oc2c1Br`, the IC50 in the test on A549 (setting [2]) was 49.5 µM; in test [1] (nsclc-n6), “Not Active”.
As to `COc1cc(OC)c2c(C)c(C=O)oc2c1C#N`, the IC50 entry (in the test with A549 (a549); in test [1] (nsclc-n6)) was “Not Active” each time.
Consider `COc1cc(OC)c2c(C)c(C=O)oc2c1C(N)=O`, for which the IC50 was 63.8 µM with A549 (setting [2]) and 44.4 µM in test [1] (setting [3]).
With `Cc1c(C=O)oc2c(C(N)=O)c(O)cc(O)c12`, the values for the IC50 (in the test on A549 (setting [2]); in test [1] (setting [3])) were 108 µM and 60.8 µM, respectively.
For `CCOC(=O)c1oc2cc(OCc3ccccc3)cc(OCc3ccccc3)c2c1C` the same measures were greater than 72 µM and greater than 72 µM.
The like results for `Cc1c(C=O)oc2cc(OCc3ccccc3)cc(OCc3ccccc3)c12` were, in that order, greater than 80.6 µM and greater than 80.6 µM.
For `CCOC(=O)c1oc2cc(O)cc(O)c2c1C` the same measures were 68.6 µM and 65.6 µM.
In the case of `Cc1c(C=O)oc2cc(O)cc(O)c12`, the IC50 result (with A549 (a549); in test [1] (nsclc-n6)) was “Not Active” throughout.
On to `CCOC(=O)c1oc2c(C(N)=O)c(OCc3ccccc3)cc(OCc3ccccc3)c2c1C`, for which the IC50 (in the test on A549 (setting [2]); in test [1] (setting [3])) was less than 7.2 µM each time.
For the compound `CCOC(=O)c1oc2c(C(N)=O)c(O)cc(O)c2c1C`, the half-inhibitory concentration (IC50) in the test with A549 (setting [2]) was 24 µM; in test [1] (setting [3]), 32.9 µM.
`CCOC(=O)c1oc2cc(OC)cc(OC)c2c1C`: the IC50 result (in the test with A549 (a549); in test [1] (nsclc-n6)) was “Not Active” in each case.
Take `CCOC(=O)c1oc2c(Br)c(OC)cc(OC)c2c1C`: the IC50 (in the test with A549 (setting [2]); in test [1] (setting [3])) was greater than 87.4 µM each time.
`CCOC(=O)c1oc2c(C#N)c(OC)cc(OC)c2c1C`: the IC50 entry (with A549 (a549); in test [1] (nsclc-n6)) was “Not Active” each time.
In the case of `CCOC(=O)c1oc2c(C(N)=O)c(OC)cc(OC)c2c1C`, the IC50 entry (in the test with A549 (a549); in test [1] (nsclc-n6)) was “Not Active” throughout.
Take `CCCNC(=O)c1oc2c(C(N)=O)c(OC)cc(OC)c2c1C`: the 50% inhibitory concentration (IC50) (in the test on A549 (setting [2]); in test [1] (setting [3])) was greater than 93.6 µM each time.
As to `COc1cc(OC)c2c(C)c(C(=O)NCc3ccccc3)oc2c1C(N)=O`, the results for the IC50 (in the test on A549 (setting [2]); in test [1] (setting [3])) were 54.8 µM and greater than 81.4 µM, respectively.
Turning to `COc1cc(OC)c2c(C)c(C(=O)Nc3ccccc3)oc2c1C(N)=O`, the half-maximal inhibitory concentration (IC50) (in the test with A549 (setting [2]); in test [1] (setting [3])) was less than 9.3 µM each time.
Consider `COc1cc(OC)c2c(C)c(C(=O)Nc3ccccn3)oc2c1C(N)=O`, for which the IC50 (in the test on A549 (setting [2]); in test [1] (setting [3])) was greater than 84.4 µM throughout.
Regarding `COc1cc(OC)c2c(C)c(C(=O)Nc3ccncc3)oc2c1C(N)=O`, the IC50 (in the test on A549 (setting [2]); in test [1] (setting [3])) was less than 9.3 µM throughout.
